Data as given in ChEMBL document CHEMBL4513216, “Probing the Open Global Health Chemical Diversity Library for Multistage-Active Starting Points for Next-Generation Antimalarials” (ACS Infect Dis, 2020).

Test: Toxicity liver stage against HepG2, at 10uM
Assay type: cell-based
Design: test concentration 10 uM, cell line HepG2-A16-CD81EGFP
Details: human, HepG2-A16-CD81EGFP cells; read-out: INHIBITION
Procedure, shortened: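 Uninfected HepG2-A16-CD81EGFP cells, 3 × 10^3 per well, 1536-well, plated on prespotted compound at 10 μM final, parasite-free screening media added to match infected plates; puromycin 10 μM positive, DMSO 0.5% negative; run in parallel with 48 h PbLuc assay at 37 °C, 5% CO2; viability by CellTiter-Glo luminescence, normalized to controls.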

Structure (SMILES)	cytotoxicity at 10 µM [%]
CN1CCCN(Cc2nc(Cc3ccccc3)n[nH]2)CC1	-7.47
N#Cc1cccc(S(=O)(=O)NC(=O)c2csc(-c3ccco3)n2)c1	4.34
CN1CC(C(=O)NCc2cccnc2OCC(F)(F)F)CC1=O (configuration not stated)	-6.6
O=C(C1SCCc2sccc21)N1CCN(CCO)CC1 (configuration not stated)	-19.8
CS(=O)(=O)NCCCNCc1cc(F)ccc1Br	15.7
Cc1cccc(-c2nc(C)nn2CN2CCN(c3ncccn3)CC2)c1	-6.45
CN(CC(F)(F)F)C(=O)C1CSCN1C(=O)OC(C)(C)C (configuration not stated)	-0.265
O=C(NCCNc1cnccn1)N1CCCCCC1	-3.33
O=C(C1CC(=O)N(c2ccccc2Br)C1)N1CCN(CC(F)(F)F)CC1 (configuration not stated)	7.29
O=C(N1CCCC1)N1CCN(Cc2cccnc2)c2ncccc2C1	3.33
COc1cc(CNC(c2ccccc2)c2nccn2C)cc(OC)c1 (configuration not stated)	-6.69
CSCc1noc(CNC(=O)c2cc(C)c(C)[nH]c2=O)n1	0.355
CN(CC(O)C(F)(F)F)C(=O)Nc1cccc(N2CCCC2)c1 (configuration not stated)	5.48
Cc1cnn(CC2CN(Cc3nccn3CC(F)(F)F)CCO2)c1 (configuration not stated)	-11.7
CNC(=O)[C@@H]1C[C@H]2CN(Cc3csc(C)n3)C[C@H]2N1C(C)C	7.08
Cc1cccc(CN2CC3C[C@]3(NC(=O)c3cccc(F)c3)C2)n1 (some centres not stated)	-151
CC1CCc2sc(C(=O)Nc3cnn(C)c3)cc2C1 (configuration not stated)	9.48
CC(C)(C(=O)N1CCCC(OCc2cccnc2)C1)n1cccc1 (configuration not stated)	-4.06
CSc1ccsc1C(=O)NS(=O)(=O)c1cccc(C#N)c1	7.49
Cn1cc(CN2CCc3onc(C(=O)Nc4cccnc4)c3C2)cn1	4.22
O=C(Cc1ccn[nH]1)N1CCc2cc(Br)sc2C1	4.42

Structure (SMILES)	cytotoxicity at 10 µM [%]
c1csc(CN2CCc3ncnc(C4CCOC4)c3CC2)n1 (configuration not stated)	4.53
Cc1ccc(C2(CN(C)Cc3c(C)nn(C)c3C)CCNCC2)nc1	-0.44
Cc1cccc(N(CCC(N)=O)C(=O)c2cc(-n3cccn3)ccn2)c1	-1.5
CC(=O)N[C@@H]1CN(Cc2ccccc2C#N)C[C@H]1c1ccc(C)cc1	-4.27
Cc1ccc(CC(=O)N(CC2CN(C)CCO2)c2nccs2)cn1 (configuration not stated)	-9.89
COCCOCC(=O)Nc1ccc(C)cc1Br	-6.99
CCOc1cc(CN(C)CCOC)ccc1OC(F)F	-13.7
O=c1c2c[nH]c(N3CCOCC3)nc-2cn1C1CCS(=O)(=O)C1 (configuration not stated)	3.41
COc1cc(CNc2cnn(CC(F)F)c2)ccc1O	0.553
Cc1ccc(N2CCC3(CN(Cc4cccs4)CCC3(F)F)C2)nn1 (configuration not stated)	8.39
CN(Cc1cccnc1)C1CC2(CCN(C(=O)c3ccnnc3)CC2)C1	5.41
Cc1ccccc1-c1noc(CN2CC(n3cccn3)C2)n1	-4.21
Cc1ncsc1C(=O)OCCN1CCCc2ccccc21	2.42
O=C(c1cccnc1O)N1CCCC2(C=Cc3ccccc3O2)CC1 (configuration not stated)	9.02
CC(=O)N1CCN(C(=O)c2ccc(Sc3ccccn3)cc2)CC1	10.7
O=S(=O)(c1ccc(Cl)cc1)N1CCC(OCc2ccccn2)C1 (configuration not stated)	1.48
NCC1Cc2cc(-c3nccc(N4CCC(O)CC4)n3)cc(Cl)c2O1 (configuration not stated)	-4.33
CC(=O)Nc1ccc2nn(C(C)C)cc2c1	-145
COc1ccc(CCN2CCC(N3CCN(C)C3=O)CC2)cc1	-6.64
CCCN1CCN(CC(O)c2ccc(OC(F)(F)F)cc2)CC1 (configuration not stated)	-20.5
Cc1cc(CN(Cc2ccccc2)C2CC2)on1	0.174

Structure (SMILES)	cytotoxicity at 10 µM [%]
Cc1cnn(CC2CCCN2C(=O)CCc2ccc3c(c2)OCO3)c1 (configuration not stated)	-19
CCS(=O)(=O)N1C[C@H]2CC[C@](O)(c3ccc(C)cc3)[C@H]2C1	-23.2
Cc1nc(-c2ccccc2)sc1CSCCS(C)(=O)=O	3.85
CCCN1CCCC2(CCN(c3nc(C)nc4ccsc34)C2)C1=O (configuration not stated)	17.4
Cc1ccc(C(=O)Nc2ccc3c(c2)N(C)CCN(C)C3)c(=O)[nH]1	-2.17
Cc1csc(N2CCCN(Cc3ccn(C)c(=O)c3)CC2)n1	12.8
COc1ncnc2c1CCN(C(=O)NCc1cccnc1)CC2	-133
CCN1CCOCC2(CCCN(C(=O)c3cccc(O)c3)C2)C1 (configuration not stated)	0.14
CN(Cc1nccn1C)S(=O)(=O)N1CCCC1c1ccco1 (configuration not stated)	3.21
Cc1nn(CC(O)CN2CCC(C)CC2)c(=O)c(C#N)c1C (configuration not stated)	5.84
CN(Cc1n[nH]c(=O)n1Cc1ccco1)S(C)(=O)=O	-1.25
CN1CCCC1c1ccc(C(=O)N2CCc3ccccc3C2)s1 (configuration not stated)	1.66
O=C(Cc1cccs1)N1CC[C@H]2[C@H]1CCN2Cc1cccnc1	2.41
O=C1[C@H]2CN(Cc3cccs3)C[C@H]2CN1CCN1CCCC1	-12.7
Fc1cccc(C2(CNC3CCCNC3)CCOCC2)c1 (configuration not stated)	0.979
Cc1nn(C(C)C)c(C)c1NC(=O)c1ccc(F)cc1	-2.27
Cc1nc(C2CCN(CC(=O)NC3CC3)CC2)cc(N2CCOCC2)n1	2.39
O=S(=O)(c1cccs1)N1CCCn2nnc(CN3CCCCC3)c2C1	-17.5
CC(C)(Oc1ccc(F)cc1)C(=O)NCc1ccco1	-9.19
Cc1csc(CN2CC[C@H]3C[C@H](c4nnc(C)[nH]4)O[C@@H]3C2)n1	-19.6
COc1ncccc1CN1C[C@@H]2COC[C@]2(COCC2CC2)C1	5.37

Structure (SMILES)	cytotoxicity at 10 µM [%]
Cc1ccc2[nH]c(C3CCN(CC(N)=O)CC3)nc2c1	3.23
Cn1cc(CN2CCC[C@]3(C[C@H](Oc4ncccc4F)CO3)C2)cn1	9.92
CCOc1ncccc1CNC(=O)c1cccc(C)n1	-2.42
Cc1occc1C(=O)N1CCn2cnc(COCC3CC3)c2C1	-6.4
O=C(Nc1cnccn1)[C@H]1CC[C@@H]2[C@@H](CCN2Cc2ccoc2)O1	8.86
CCCN1CCC2(CC1)CN(C(=O)c1cccnc1)c1ccc(F)cc12	-104
Cc1cc(NC(=O)CN2CCCC2c2noc(C3CC3)n2)no1 (configuration not stated)	-13
CCC(Nc1cccc(OC)c1)C(=O)NCc1ccc2[nH]c(=O)[nH]c2c1 (configuration not stated)	1.67
O=C(c1ccc2[nH]c(=O)[nH]c2c1)N1CCC(Nc2cccnn2)CC1	0.00528
CNc1cc(-c2ccncc2)ncn1	-13.9
CSCc1noc(CNS(=O)(=O)c2cccc(C(=O)NC3CC3)c2)n1	-2.51
COc1ccc(C)cc1NC(=O)Nc1cnc(N2CCCC2)nc1	6.62
COc1ccc(-n2cnnc2SCC(=O)N(C)C(C)C)cn1	16.7
COC(=O)CNC(=O)c1cc(-c2ccccc2)nc2ncnn12	-5.07
Cc1noc(C)c1CN1CCc2cnn(C)c2C1COCC1CC1 (configuration not stated)	10.7
Cn1cc(CNCC2(O)CCCCC2)c(-c2cccnc2)n1	14.9
CN(C)c1ccc(-c2cc(C(=O)O)cc(S(=O)(=O)NC3CC3)c2)cc1	16.5
Cc1cn2c(n1)CCC(NC(=O)c1cc(C3CC3)[nH]n1)C2 (configuration not stated)	-16.9
O=C1NCCCCC1NC(=O)N1CCCc2cc(F)ccc21 (configuration not stated)	-4.53
